Reference: ChEMBL document CHEMBL2069262, “Stimulation of Glucose-Dependent Insulin Secretion by a Potent, Selective sst3 Antagonist” (ACS Med Chem Lett, 2012)
Each block holds one molecule with its values, some of them ahead of it. The source made the active and inactive calls. No cut-off for these calls is given here.

Key:
[1] = Half life in C57BL/6N mouse at 1 mg/kg, iv and 2 mg/kg, po; format: ADME, organism-based; conditions: in vivo
[2] = Clearance in C57BL/6N mouse at 1 mg/kg, iv and 2 mg/kg, po; format: ADME, organism-based; conditions: in vivo
[3] = Volume of distribution at steady state in C57BL/6N mouse at 1 mg/kg, iv and 2 mg/kg, po; format: ADME, organism-based; conditions: in vivo, read-out: Vdss
[4] = Cmax in C57BL/6N mouse at 2 mg/kg, po; format: ADME, organism-based; parameters: dose 2 mg/kg, route oral; conditions: in vivo
[5] = molecular target: Voltage-gated L-type calcium channel (Homo sapiens, UniProt Q13936+Q13698+Q01668+O60840); assay: Binding affinity to L-type calcium channel
[6] = Oral bioavailability in C57BL/6N mouse at 2 mg/kg; format: ADME, organism-based; conditions: in vivo
Mus musculus [7] = assay: Dose normalized AUC in C57BL/6N mouse at 2 mg/kg, po; format: ADME, organism-based; parameters: dose 2 mg/kg, route oral; conditions: in vivo
[8] = molecular target: Voltage-gated inwardly rectifying potassium channel KCNH2 (Homo sapiens, UniProt Q12809); assay: Displacement of [35S]MK499 from human Erg expressed in HEK293 cells after 60 mins by scintillation counting; format: cell-based
[9] = molecular target: T1, Somatostatin receptor type 3 (Homo sapiens, UniProt P32745); format: functional, cell-based, CHO
[10] = molecular target: T1, Somatostatin receptor type 3; assay: Displacement of [125I]SS-14 from human SST3 receptor expressed in CHO cells after 60 mins by scintillation counting; format: cell-based
Mus musculus [11] = assay: Antidiabetic activity in lean C57BL/6N mouse assessed as reduction in dextrose-induced glucose excursion at 2 mg/kg, po administered 1 hr before dextrose challenge measured by intraperitoneal glucose tolerance test; format: functional; parameters: scale not given: the % may be the effect or the level left
Procedure, shortened: (§1)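 Lean C57BL/6N Tac mice were fasted 5–6 h, then given test agent at 2 or 10 mg/kg 1 h before a dextrose challenge. Glucose tolerance was tested with ip dextrose (ipGTT) or oral dextrose (OGTT). Blood glucose excursion was followed and compared with dextrose alone.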

[12] = molecular target: T2, Somatostatin receptor type 3 (Mus musculus, UniProt P30935); assay: Antagonist activity at mouse SST3 receptor expressed in CHO cells assessed as inhibition of forskolin/SS-14-stimulated cAMP accumulation preincubated for 15 mins before SS-14 challenge measured after 1 hr by time-resolved fluorescence analysis; format: functional, cell-based
Procedure, shortened: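 Functional antagonism at mouse sst3 against SS-14, run as a cAMP accumulation challenge after the test molecule is prebound. Read-out is IC50.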

Mus musculus [13] = assay: Antidiabetic activity in po dosed lean C57BL/6N mouse assessed as reduction in dextrose-induced glucose excursion administered 1 hr before dextrose challenge measured by glucose tolerance test; format: functional, organism-based; procedure, shortened: as §1
[14] = molecular target: T3, Somatostatin receptor type 5 (Mus musculus, UniProt O08858); assay: Binding affinity to mouse SST5 receptor expressed in CHO cells; format: cell-based
T3 sequence (O08858 whole entry): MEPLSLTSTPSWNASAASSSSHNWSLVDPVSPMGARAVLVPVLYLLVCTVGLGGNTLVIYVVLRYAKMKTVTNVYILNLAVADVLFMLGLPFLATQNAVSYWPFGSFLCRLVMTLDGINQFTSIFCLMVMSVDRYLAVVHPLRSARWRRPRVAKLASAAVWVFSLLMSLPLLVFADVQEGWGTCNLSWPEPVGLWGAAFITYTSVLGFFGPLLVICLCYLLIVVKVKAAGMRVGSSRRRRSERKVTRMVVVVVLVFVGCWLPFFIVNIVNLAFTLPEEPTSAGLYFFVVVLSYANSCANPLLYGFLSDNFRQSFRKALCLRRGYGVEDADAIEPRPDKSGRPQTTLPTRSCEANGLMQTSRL

Mus musculus [15] = assay: Antidiabetic activity in sst3-knockout lean C57BL/6N mouse assessed as elevation in plasma insulin level at 10 mg/kg, po administered 1 hr before dextrose challenge measured after 10 mins; format: functional, organism-based; parameters: dose 10 mg/kg
Procedure, shortened: (§2)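 Wild-type and sst3 knockout mice were predosed at −60 min with 10 mg/kg, then given a dextrose challenge. Plasma insulin was measured 10 min after dextrose. n = 5.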

Mus musculus [16] = assay: Antidiabetic activity in sst3-knockout lean C57BL/6N mouse assessed as reduction in dextrose-induced glucose excursion at 10 mg/kg, po administered 1 hr before dextrose challenge measured by intraperitoneal glucose tolerance test; format: functional, organism-based; parameters: dose 10 mg/kg
Procedure, shortened: (§3)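 Wild-type and sst3 knockout mice were studied side by side in an ipGTT. They were predosed with 10 mg/kg 1 h before a 2 g/kg dextrose challenge. Read-out was total blood glucose AUC, compared with dextrose alone.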

[17] = molecular target: Somatostatin receptor type 1 (Homo sapiens, UniProt P30872); assay: Binding affinity to human SST1 receptor expressed in CHO cells; format: cell-based
[18] = Activation of glucose-stimulated insulin secretion in C57BL/6J mouse pancreatic islets at 10 uM after 1 hr by ELISA in presence of 16 mM glucose and 50 nM sst3 agonist octreotide; format: functional; conditions: Pancreatic islet
Procedure, shortened: (§4)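 Pancreatic islets were isolated from normal C57BL/6J mice. Insulin secretion was measured at 2 and 16 mM glucose. Treatments were test agent at 10 μM, octreotide at 50 nM, the two combined, DMSO as negative control and GLP-1 at 10 nM as positive control. n = 4.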

Mus musculus [19] = assay: Antidiabetic activity in lean C57BL/6N mouse assessed as reduction in dextrose-induced glucose excursion at 10 mg/kg, po administered 1 hr before dextrose challenge measured by oral glucose tolerance test; format: functional; parameters: scale not given: the % may be the effect or the level left; procedure, shortened: as §1
[20] = Activation of glucose-stimulated insulin secretion in C57BL/6J mouse pancreatic islets at 10 uM after 1 hr by ELISA in presence of 16 mM glucose relative to DMSO; format: functional; conditions: Pancreatic islet; procedure, shortened: as §4
[21] = molecular target: Somatostatin receptor type 1 (Mus musculus, UniProt P30873); assay: Binding affinity to mouse SST1 receptor expressed in CHO cells; format: cell-based
[22] = molecular target: T2, Somatostatin receptor type 3; assay: Displacement of [125I]SS-14 from mouse SST3 receptor expressed in CHO cells after 60 mins by scintillation counting; format: cell-based
Procedure, shortened: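 Competition binding at mouse sst3, read at steady-state equilibrium. Read-out is IC50.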

[23] = Activation of glucose-stimulated insulin secretion in C57BL/6J mouse pancreatic islets at 10 uM after 1 hr by ELISA in presence of 2 mM glucose; format: functional; conditions: Pancreatic islet; procedure, shortened: as §4
Mus musculus [24] = assay: Antidiabetic activity in lean C57BL/6N mouse assessed as reduction in dextrose-induced glucose excursion at 2 mg/kg, po administered 1 hr before dextrose challenge measured by oral glucose tolerance test; format: functional; parameters: scale not given: the % may be the effect or the level left; procedure, shortened: as §1
Mus musculus [25] = assay: Antidiabetic activity in lean C57BL/6N mouse assessed as reduction in dextrose-induced glucose excursion at 10 mg/kg, po administered 1 hr before dextrose challenge measured by intraperitoneal glucose tolerance test; format: functional; parameters: scale not given: the % may be the effect or the level left; procedure, shortened: as §1
Mus musculus [26] = assay: Antidiabetic activity in wild-type lean C57BL/6N mouse assessed as elevation in plasma insulin level at 10 mg/kg, po administered 1 hr before dextrose challenge measured after 10 mins; format: functional; procedure, shortened: as §2
[27] = molecular target: Somatostatin receptor type 4 (Mus musculus, UniProt P49660); assay: Binding affinity to mouse SST4 receptor expressed in CHO cells; format: cell-based
[28] = molecular target: Somatostatin receptor type 2 (Homo sapiens, UniProt P30874); assay: Binding affinity to human SST2 receptor expressed in CHO cells; format: cell-based
[29] = molecular target: Somatostatin receptor type 5 (Homo sapiens, UniProt P35346); assay: Binding affinity to human SST5 receptor expressed in CHO cells; format: cell-based
[30] = molecular target: Somatostatin receptor type 4 (Homo sapiens, UniProt P31391); assay: Binding affinity to human SST4 receptor expressed in CHO cells; format: cell-based
Mus musculus [31] = assay: Antidiabetic activity in sst3-wild-type lean C57BL/6N mouse assessed as reduction in dextrose-induced glucose excursion at 10 mg/kg, po administered 1 hr before dextrose challenge measured by intraperitoneal glucose tolerance test; format: functional; parameters: scale not given: the % may be the effect or the level left; procedure, shortened: as §3
[32] = molecular target: Somatostatin receptor type 2 (Mus musculus, UniProt P30875); assay: Binding affinity to mouse SST2 receptor expressed in CHO cells; format: cell-based
Somatostatin receptor type 2 (Mus musculus, UniProt P30875), sequence (P30875 whole entry): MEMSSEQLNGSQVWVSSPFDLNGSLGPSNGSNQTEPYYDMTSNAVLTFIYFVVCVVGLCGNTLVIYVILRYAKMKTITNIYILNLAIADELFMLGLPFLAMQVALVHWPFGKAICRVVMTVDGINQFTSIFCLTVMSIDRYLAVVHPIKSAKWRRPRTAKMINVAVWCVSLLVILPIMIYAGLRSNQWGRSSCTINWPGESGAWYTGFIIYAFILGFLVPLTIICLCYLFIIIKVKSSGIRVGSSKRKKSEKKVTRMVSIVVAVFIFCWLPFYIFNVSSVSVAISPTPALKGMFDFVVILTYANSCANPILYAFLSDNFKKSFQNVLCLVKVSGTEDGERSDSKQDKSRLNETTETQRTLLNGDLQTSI

T1 sequence (P32745 whole entry): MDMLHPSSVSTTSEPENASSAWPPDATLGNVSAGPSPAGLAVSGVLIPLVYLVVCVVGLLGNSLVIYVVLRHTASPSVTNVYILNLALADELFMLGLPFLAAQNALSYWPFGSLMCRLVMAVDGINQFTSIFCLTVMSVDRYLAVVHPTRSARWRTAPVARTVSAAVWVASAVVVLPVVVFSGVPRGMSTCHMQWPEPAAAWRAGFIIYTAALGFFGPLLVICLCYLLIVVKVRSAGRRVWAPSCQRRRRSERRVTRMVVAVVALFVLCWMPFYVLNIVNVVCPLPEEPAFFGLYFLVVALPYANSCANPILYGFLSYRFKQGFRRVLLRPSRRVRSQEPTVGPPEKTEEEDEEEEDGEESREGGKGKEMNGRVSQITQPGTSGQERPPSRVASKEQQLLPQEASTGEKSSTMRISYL
Voltage-gated inwardly rectifying potassium channel KCNH2, sequence (Q12809 whole entry): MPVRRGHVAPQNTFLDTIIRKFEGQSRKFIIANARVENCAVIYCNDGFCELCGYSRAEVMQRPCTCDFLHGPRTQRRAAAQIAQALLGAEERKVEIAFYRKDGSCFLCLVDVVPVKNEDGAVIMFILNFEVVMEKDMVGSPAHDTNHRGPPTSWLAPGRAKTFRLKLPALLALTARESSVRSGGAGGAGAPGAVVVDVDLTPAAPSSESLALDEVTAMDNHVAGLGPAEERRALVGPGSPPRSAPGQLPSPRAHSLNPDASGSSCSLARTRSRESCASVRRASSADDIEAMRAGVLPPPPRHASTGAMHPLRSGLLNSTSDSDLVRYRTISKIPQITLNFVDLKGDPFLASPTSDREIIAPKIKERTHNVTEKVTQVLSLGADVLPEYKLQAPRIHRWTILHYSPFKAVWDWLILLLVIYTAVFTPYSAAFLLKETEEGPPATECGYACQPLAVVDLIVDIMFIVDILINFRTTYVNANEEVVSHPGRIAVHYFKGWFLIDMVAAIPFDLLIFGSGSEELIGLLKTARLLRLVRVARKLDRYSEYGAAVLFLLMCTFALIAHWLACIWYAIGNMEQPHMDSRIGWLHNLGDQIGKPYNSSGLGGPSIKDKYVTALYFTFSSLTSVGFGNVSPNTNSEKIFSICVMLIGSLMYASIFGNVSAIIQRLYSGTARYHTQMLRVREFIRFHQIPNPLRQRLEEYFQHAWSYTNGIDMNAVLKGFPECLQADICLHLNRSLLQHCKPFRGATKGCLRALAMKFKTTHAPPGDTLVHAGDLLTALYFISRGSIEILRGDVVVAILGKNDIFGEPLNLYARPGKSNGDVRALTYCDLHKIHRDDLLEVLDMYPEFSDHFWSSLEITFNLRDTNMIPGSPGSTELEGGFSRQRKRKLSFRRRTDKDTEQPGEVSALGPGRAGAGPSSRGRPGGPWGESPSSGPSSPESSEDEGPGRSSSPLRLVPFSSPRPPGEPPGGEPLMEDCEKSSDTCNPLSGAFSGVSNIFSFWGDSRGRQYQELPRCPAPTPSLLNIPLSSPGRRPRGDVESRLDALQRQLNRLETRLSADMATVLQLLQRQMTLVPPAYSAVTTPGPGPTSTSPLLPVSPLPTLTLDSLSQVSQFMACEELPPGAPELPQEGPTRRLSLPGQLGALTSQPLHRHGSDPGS
T2 sequence (P30935 whole entry): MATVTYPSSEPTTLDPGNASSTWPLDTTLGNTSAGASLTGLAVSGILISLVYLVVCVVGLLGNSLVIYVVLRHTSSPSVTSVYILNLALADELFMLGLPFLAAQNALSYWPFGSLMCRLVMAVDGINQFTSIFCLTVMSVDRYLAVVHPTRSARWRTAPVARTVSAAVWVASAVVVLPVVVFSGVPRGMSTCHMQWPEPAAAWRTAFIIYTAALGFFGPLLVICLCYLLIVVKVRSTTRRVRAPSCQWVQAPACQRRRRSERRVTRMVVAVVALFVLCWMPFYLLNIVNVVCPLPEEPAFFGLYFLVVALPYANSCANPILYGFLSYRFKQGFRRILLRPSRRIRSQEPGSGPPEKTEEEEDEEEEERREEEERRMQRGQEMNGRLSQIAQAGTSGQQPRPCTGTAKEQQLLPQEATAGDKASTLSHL
Somatostatin receptor type 1 (Homo sapiens, UniProt P30872), sequence (P30872 whole entry): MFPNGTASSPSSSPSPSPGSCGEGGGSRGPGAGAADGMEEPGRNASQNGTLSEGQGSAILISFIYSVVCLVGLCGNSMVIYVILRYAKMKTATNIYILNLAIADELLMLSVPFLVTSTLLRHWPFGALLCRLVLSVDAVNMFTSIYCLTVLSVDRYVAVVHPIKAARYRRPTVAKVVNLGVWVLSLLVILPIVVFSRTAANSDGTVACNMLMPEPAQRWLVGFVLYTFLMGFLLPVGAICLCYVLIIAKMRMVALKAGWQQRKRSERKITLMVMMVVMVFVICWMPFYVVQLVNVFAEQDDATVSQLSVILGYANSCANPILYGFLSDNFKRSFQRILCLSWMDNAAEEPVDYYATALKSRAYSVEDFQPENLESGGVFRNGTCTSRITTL
Somatostatin receptor type 4 (Homo sapiens, UniProt P31391), sequence (P31391 whole entry): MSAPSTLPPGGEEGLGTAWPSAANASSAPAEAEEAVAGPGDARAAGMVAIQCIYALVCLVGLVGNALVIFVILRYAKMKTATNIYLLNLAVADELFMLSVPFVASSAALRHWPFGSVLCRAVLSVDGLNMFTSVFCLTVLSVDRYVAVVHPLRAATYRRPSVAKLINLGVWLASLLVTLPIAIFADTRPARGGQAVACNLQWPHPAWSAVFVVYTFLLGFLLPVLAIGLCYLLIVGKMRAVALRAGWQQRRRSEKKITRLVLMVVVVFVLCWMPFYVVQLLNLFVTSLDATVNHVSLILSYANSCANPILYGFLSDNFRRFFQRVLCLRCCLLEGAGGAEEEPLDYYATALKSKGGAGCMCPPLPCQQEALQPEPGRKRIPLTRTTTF
Somatostatin receptor type 5 (Homo sapiens, UniProt P35346), sequence (P35346 whole entry): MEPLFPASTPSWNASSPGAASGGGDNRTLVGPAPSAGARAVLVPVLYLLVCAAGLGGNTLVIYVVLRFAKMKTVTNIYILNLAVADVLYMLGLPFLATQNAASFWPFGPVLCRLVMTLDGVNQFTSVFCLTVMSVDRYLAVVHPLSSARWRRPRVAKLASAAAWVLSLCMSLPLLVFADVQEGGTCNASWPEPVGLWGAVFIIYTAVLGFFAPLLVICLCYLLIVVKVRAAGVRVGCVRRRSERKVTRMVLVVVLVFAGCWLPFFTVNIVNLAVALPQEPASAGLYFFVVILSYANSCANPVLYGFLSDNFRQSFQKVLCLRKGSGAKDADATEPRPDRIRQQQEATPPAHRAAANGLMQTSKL
Somatostatin receptor type 1 (Mus musculus, UniProt P30873), sequence (P30873 whole entry): as the sequence (P30872 whole entry) above, with G25A, G26C, A32S, T385A, T389S counted along it
Somatostatin receptor type 4 (Mus musculus, UniProt P49660), sequence (P49660 as listed by the source): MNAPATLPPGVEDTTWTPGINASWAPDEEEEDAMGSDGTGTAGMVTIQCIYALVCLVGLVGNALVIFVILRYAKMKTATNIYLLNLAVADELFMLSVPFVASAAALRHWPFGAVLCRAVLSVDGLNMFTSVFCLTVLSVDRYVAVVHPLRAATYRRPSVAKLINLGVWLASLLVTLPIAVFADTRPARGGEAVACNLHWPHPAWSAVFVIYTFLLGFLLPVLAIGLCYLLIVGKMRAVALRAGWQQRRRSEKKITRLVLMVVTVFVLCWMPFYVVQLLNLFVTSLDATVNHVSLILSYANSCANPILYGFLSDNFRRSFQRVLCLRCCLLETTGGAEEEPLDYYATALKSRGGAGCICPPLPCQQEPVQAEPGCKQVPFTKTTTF
Somatostatin receptor type 2 (Homo sapiens, UniProt P30874), sequence (P30874 whole entry): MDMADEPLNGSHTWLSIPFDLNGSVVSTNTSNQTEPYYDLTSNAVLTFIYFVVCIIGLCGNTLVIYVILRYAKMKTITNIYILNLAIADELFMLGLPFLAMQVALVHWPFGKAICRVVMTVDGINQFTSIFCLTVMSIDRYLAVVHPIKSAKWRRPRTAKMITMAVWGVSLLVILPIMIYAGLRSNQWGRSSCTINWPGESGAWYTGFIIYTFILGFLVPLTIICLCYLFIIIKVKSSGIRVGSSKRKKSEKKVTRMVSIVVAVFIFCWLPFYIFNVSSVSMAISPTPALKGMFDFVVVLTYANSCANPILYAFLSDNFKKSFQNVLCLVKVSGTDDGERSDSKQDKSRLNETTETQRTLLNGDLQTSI

half-life [1]: 32.4 min | clearance [2]: 31 mL/min/kg | Vd [3]: 0.7 L/kg | Cmax [4]: 130 nM | IC50 [5]: 1526 nM | bioavailability [6]: 4% | AUC/dose (Mus musculus [7]): 0.06 µM·h/mg
SMILES: CCOCC1(COCC)N[C@@H](c2nc(-c3ccccc3)c[nH]2)Cc2c1[nH]c1ccccc21

IC50 [9]: 46 nM | IC50 [10]: 16 nM
SMILES: CC(=O)N1CCC(C2N[C@@H](c3nc(-c4ccccc4)c[nH]3)Cc3c2[nH]c2ccccc32)CC1 (stereo not given in full)
IC50 [8]: 9800 nM

clearance [2]: 126 mL/min/kg | IC50 [5]: 128 nM
SMILES: CCCCC1(CCCC)N[C@@H](c2nc(-c3ccccc3)c[nH]2)Cc2c1[nH]c1ccccc21
IC50 [8]: 150 nM

IC50 [9]: 220 nM | IC50 [10]: 63 nM
SMILES: c1ccc(-c2c[nH]c([C@H]3Cc4c([nH]c5ccccc45)C(C4CCNCC4)N3)n2)cc1 (stereo not given in full)

IC50 [9]: 24 nM | IC50 [10]: 21 nM
SMILES: [O-][S+]1CCC(C2N[C@@H](c3nc(-c4ccccc4)c[nH]3)Cc3c2[nH]c2ccccc32)CC1 (single isomer, unassigned; isomer 2)
IC50 [8]: 100 nM

IC50 [10]: 44 nM
SMILES: CS(=O)(=O)N1CCC(C2N[C@@H](c3nc(-c4ccccc4)c[nH]3)Cc3c2[nH]c2ccccc32)CC1 (stereo not given in full)

half-life [1]: 96 min | IC50 [12]: 16 nM | clearance [2]: 15 mL/min/kg | IC50 [14]: > 10 µM | Vd [3]: 1.6 L/kg | IC50 [17]: > 1000 nM | Cmax [4]: 840 nM | IC50 [21]: > 10 µM | IC50 [22]: 8.9 nM | IC50 [5]: 1900 nM | bioavailability [6]: 45% | AUC/dose (Mus musculus [7]): 1.3 µM·h/mg | IC50 [27]: > 10 µM | IC50 [28]: > 1000 nM | IC50 [9]: 22 nM | IC50 [29]: > 1000 nM | IC50 [30]: > 1000 nM | IC50 [10]: 14 nM | IC50 [32]: > 10 µM
SMILES: c1ccc(-c2c[nH]c([C@H]3Cc4c([nH]c5ccccc45)[C@@H](C4CCOCC4)N3)n2)cc1
Activity (Mus musculus [11]): 58% | Activity (Mus musculus [13]): Dose-dependent effect | Activity (Mus musculus [15]): inactive | Activity (Mus musculus [16]): inactive | Activity [18]: Active | Activity (Mus musculus [19]): 67% | Activity [20]: 44% | Activity [23]: inactive | Activity (Mus musculus [24]): 66% | Activity (Mus musculus [25]): 78% | Activity (Mus musculus [26]): 50% | Activity (Mus musculus [31]): 26%

IC50 [9]: 380 nM | IC50 [10]: 220 nM
SMILES: [O-][S+]1CCC(C2N[C@@H](c3nc(-c4ccccc4)c[nH]3)Cc3c2[nH]c2ccccc32)CC1 (single isomer, unassigned; isomer 1)

IC50 [9]: 290 nM | IC50 [10]: 120 nM
SMILES: O=S1(=O)CCC(C2N[C@@H](c3nc(-c4ccccc4)c[nH]3)Cc3c2[nH]c2ccccc32)CC1 (stereo not given in full)
IC50 [8]: 100 nM
